≈ marks a conversion by molar mass, not a printed value.
Tests used:
[1] = test system: A2780; test: Antiproliferative activity against human A2780 cells; format: functional, cell-based
Outline: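 A2780 ovarian carcinoma proliferation assay in 384-well format, modified from the patent protocol. IC50 given as the mean of triplicate experiments ± SD; some values come from a single experiment.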

[2] = target: Histone deacetylase; test: Inhibition of HDAC in human HeLa cells extractt; format: cell-free
[3] = test system: A2780; test: Anticancer activity against human A2780 cells expressing p21 waf1,cip1 xenografted in athymic nude mouse assessed as fold increase in fluorescence at 40 mg/kg, po administered once for 3 days relative to R306465; format: functional
Outline: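 A2780 ovarian carcinoma cells engineered to express ZsGreen under the p21waf1,cip1 promoter were grafted subcutaneously into athymic nude mice. Animals were dosed orally at 40 mg/kg for 3 days. In vivo fluorescence induction was then read by noninvasive whole-body imaging and expressed as fold increase versus reference R306465 set at 1.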

[4] = Volume of distribution at steady state in Sprague-Dawley rat at 2.5 mg/kg, iv administered in water at pH 4.4; format: ADME, organism-based; parameters: dose 2.5 mg/kg, route intravenous; settings: in vivo, read-out: Vdss
Outline: (§1)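 Male Sprague-Dawley rats. IV arm dosed at 2.5 mg/kg in water at pH 4.4; oral arm dosed at 10 mg/kg in water at pH 4.5. AUC0-inf taken for each route. Clearance and Vdss come from the IV arm. F (%) comes from the oral versus IV exposure.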

[5] = AUC (0 to infinity) in Sprague-Dawley rat at 10 mg/kg, po administered in water at pH 4.5; format: ADME, organism-based; parameters: time infinity, dose 10 mg/kg, route oral; settings: plasma; outline: as §1
[6] = Oral bioavailability in Sprague-Dawley rat at 10 mg/kg administered in water at pH 4.5; format: ADME, organism-based; settings: in vivo; outline: as §1
[7] = Clearance in Sprague-Dawley rat at 2.5 mg/kg, iv administered in water at pH 4.4; format: ADME, organism-based; parameters: dose 2.5 mg/kg, route intravenous; settings: in vivo; outline: as §1
[8] = AUC (0 to infinity) in Sprague-Dawley rat at 2.5 mg/kg, iv administered in water at pH 4.4; format: ADME, organism-based; parameters: time infinity, dose 2.5 mg/kg, route intravenous; settings: plasma; outline: as §1
[9] = Half life in Sprague-Dawley rat at 2.5 mg/kg, iv administered in water at pH 4.4 measured 1 to 4 hrs post dose; format: ADME, organism-based; parameters: dose 2.5 mg/kg, route intravenous; settings: in vivo
Outline: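 Male Sprague-Dawley rats given 2.5 mg/kg IV in water at pH 4.4. Terminal half-life fitted over the 1 h to 4 h post-dose window.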

[10] = Thermodynamic solubility in phosphate-citrate buffer at pH 7.4; format: physicochemical
Outline: (§2)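 Thermodynamic solubility. About 2.5 mg of solid was weighed and equilibrated in phosphate-citrate buffer at the stated pH, then filtered where needed. The filtrate was diluted in 0.1 N HCl/acetonitrile (1/1) and the concentration measured by UPLC.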

[11] = Half life in Sprague-Dawley rat at 2.5 mg/kg, iv administered in water at pH 4.4 measured 2 to 8 hrs post dose; format: ADME, organism-based; parameters: dose 2.5 mg/kg, route intravenous; settings: in vivo
Outline: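 Male Sprague-Dawley rats given 2.5 mg/kg IV in water at pH 4.4. Half-life estimated from the 2 h to 8 h post-dose interval.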

[12] = Thermodynamic solubility in phosphate-citrate buffer at pH 4.6; format: physicochemical; outline: as §2
[13] = Thermodynamic solubility in phosphate-citrate buffer at pH 7.7; format: physicochemical; outline: as §2

Compound | IC50 ([1]; Homo sapiens, A2780) | IC50 [2] | other results
O=C(NO)c1cnc(N2CCC(NC(/C=C/c3ccccc3)CO)CC2)nc1 (centres undefined) | 0.219 µM | 0.007 µM | 
CN1CCN(CC(/C=C/c2ccccc2)N2CCN(c3ncc(C(=O)NO)cn3)CC2)CC1 (centres undefined) | 0.392 µM | 0.0069 µM | 
O=C(NO)c1cnc(N2CCN(C(/C=C/c3ccccc3)C(=O)N3CCOCC3)CC2)nc1 (centres undefined) | 0.124 µM | 0.007 µM | 
O=C(NO)c1cnc(N2CCN(C(/C=C/c3ccccc3)CN3CCOCC3)CC2)nc1 (centres undefined) | 0.315 µM | 0.011 µM | 
CNC(=O)C(/C=C/c1ccccc1)N1CCN(c2ncc(C(=O)NO)cn2)CC1 (centres undefined) | 0.159 µM | 0.0033 µM | 
NC(/C=C/c1ccccc1)CN1CCN(c2ncc(C(=O)NO)cn2)CC1 (centres undefined) | 0.281 µM | 0.0038 µM | fold change (FC) [3]: 0.5
O=C(NO)c1cnc(N2CCOC(CNC(/C=C/c3ccccc3)CO)C2)nc1 (centres undefined) | 0.295 µM | 0.008 µM | 
O=C(NO)c1cnc(N2CCN(C(/C=C/c3ccc(F)cc3)CO)CC2)nc1 (single isomer, unassigned; (+)) |  |  | IC50 ([1]; a2780): 0.027 µM
O=C(NO)c1cnc(N2CCN(C(/C=C/c3ccc(F)cc3)CO)CC2)nc1 (single isomer, unassigned; (-)) |  |  | Vd [4]: 1.6 L/kg; IC50 ([1]; a2780): 0.031 µM; AUC(0-inf) [5]: 466 ng·h/mL; bioavailability [6]: 22%; clearance [7]: 76.7 mL/min/kg; AUC(0-inf) [8]: 521 ng·h/mL; half-life [9]: 0.8 h
O=C(NO)c1cnc(N2CCN(C(/C=C/c3ccccc3)CO)CC2)nc1 (single isomer, unassigned; (-)) |  | 0.0018 µM | IC50 ([1]; a2780): 0.03 µM
O=C(NO)c1cnc(N2CCN(C(/C=C/c3ccccc3)CO)CC2)nc1 (stereo in doubt; 3a1) |  | 0.001 µM | IC50 ([1]; a2780): 0.04 µM

More lines, main results first:

IC50 ([1]; Homo sapiens, A2780) | IC50 [2] | Compound | other results
0.045 µM | 0.0015 µM | COCC(/C=C/c1ccccc1)N1CCN(c2ncc(C(=O)NO)cn2)CC1 (centres undefined) | 
0.065 µM | 0.0021 µM | O=C(NO)c1cnc(N2CCN(C(/C=C/c3ccc(C(F)(F)F)cc3)CO)CC2)nc1 (centres undefined) | 
0.047 µM | 0.0015 µM | O=C(NO)c1cnc(N2CCC(CNC(/C=C/c3ccccc3)CO)CC2)nc1 (centres undefined) | 
< 0.03 µM | 0.002 µM | O=C(NO)c1cnc(N2CCN(C(/C=C/c3ccccc3F)CO)CC2)nc1 (centres undefined) | 
0.066 µM | 0.0015 µM | O=C(NO)c1cnc(N2CCN(Cc3ccc4ccccc4c3)CC2)nc1 | 
0.018 µM | 0.00095 µM | COc1ccc(/C=C/C(CO)N2CCN(c3ncc(C(=O)NO)cn3)CC2)cc1 (centres undefined) | 
0.018 µM | 0.001 µM | Cc1ccc(/C=C/C(CO)N2CCN(c3ncc(C(=O)NO)cn3)CC2)cc1 (centres undefined) | 
0.02 µM | 0.0017 µM | CC(/C=C/c1ccccc1)N1CCN(c2ncc(C(=O)NO)cn2)CC1 (centres undefined) | 
0.017 µM | 0.0012 µM | O=C(NO)c1cnc(N2CCN(C(/C=C/c3ccc(Cl)cc3)CO)CC2)nc1 (centres undefined) | 
0.029 µM | 0.0009 µM | O=C(NO)c1cnc(N2CCN(C(/C=C/c3ccc(-c4ccccc4)cc3)CO)CC2)nc1 (centres undefined) | 
0.036 µM | 0.0012 µM | O=C(NO)c1cnc(N2CCN(C(/C=C/c3cccc(F)c3)CO)CC2)nc1 (centres undefined) | 
0.025 µM | 0.002 µM | O=C(NO)c1cnc(N2CCN(C(/C=C/c3ccccc3)CO)CC2)nc1 (stereo in doubt; 3a) | Vd [4]: 5.8 L/kg; AUC(0-inf) [5]: 316 ng·h/mL; bioavailability [6]: 19%; solubility thermodynamic [10]: 1100 µg/mL (≈ 2980 µM); clearance [7]: 98.3 mL/min/kg; AUC(0-inf) [8]: 413 ng·h/mL; half-life [11]: 2.6 h; solubility thermodynamic [12]: > 10000 µg/mL; fold change (FC) [3]: 5
0.032 µM |  | O=C(NO)c1cnc(N2CCN(C(/C=C/c3ccc(F)cc3)CO)CC2)nc1 (stereo in doubt; 3i) | 
0.039 µM |  | O=C(NO)c1cnc(N2CCN(S(=O)(=O)c3ccc4ccccc4c3)CC2)nc1 [R-306465] | solubility thermodynamic [13]: < 100 µg/mL; Vd [4]: 0.6 L/kg; AUC(0-inf) [5]: 3380 ng·h/mL; bioavailability [6]: 20%; clearance [7]: 13.3 mL/min/kg; AUC(0-inf) [8]: 2650 ng·h/mL; half-life [11]: 1.5 h

Source: ChEMBL document CHEMBL1153112, “Identification of a series of substituted 2-piperazinyl-5-pyrimidylhydroxamic acids as potent histone deacetylase inhibitors” (Bioorg Med Chem Lett, 2010)
